Measured values: ChEMBL document CHEMBL1129321, “Discovery of an orally active non-peptide fibrinogen receptor antagonist” (J Med Chem, 1996)
Each block holds one molecule with its values, some of them ahead of it.

How the values were obtained:
Homo sapiens [1] = organism: Homo sapiens; assay: Inhibitory activity against aggregation of human platelets; format: functional, organism-based
Outline: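 Human platelets were gel-filtered from PRP on Sepharose 2B and used at 3 × 10⁸ platelets/mL with 1 mg/mL fibrinogen. Compounds were added at 37 °C 2 min before activation with 10 µM ADP, with stirring at 1000 rpm at 37 °C. Aggregation was read as the maximal increase in light transmittance. IC50 is the mean over GFP from two to six donors.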

[2] = Oral bioavailability in dog; format: ADME, organism-based, Canis lupus familiaris; conditions: in vivo
Outline: (§1)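 Conscious dogs received compound intravenously and orally, and blood was sampled over time for plasma. Active plasma equivalents were measured by bioassay as inhibition of ¹²⁵I-fibrinogen binding to isolated, immobilized GPIIb/IIIa. Kinetic data points are means from four dogs.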

[3] = target: T1, Integrin alpha-IIb/beta-3 (Homo sapiens, UniProt P05106+P08514); assay: Inhibition of [125I]fibrinogen binding to ADP-activated human gel filtered platelets
[4] = target: T1, Integrin alpha-IIb/beta-3; assay: Inhibition of [125I]fibrinogen binding to isolated GPIIb/IIIa; format: protein-complex assay
Canis familiaris = organism: Canis familiaris; assay: Inhibitory activity against dog platelet aggregation in GFP; format: functional, organism-based; conditions: Canis lupus familiaris
Homo sapiens [5] = organism: Homo sapiens; assay: Inhibitory activity against platelet rich plasma; format: functional, organism-based
[6] = Half life from dog blood after intravenous administration at a dose of 0.3 mg/kg Expt-1; format: ADME, organism-based, Canis lupus familiaris; set-up: dose 0.3 mg/kg, route intravenous; outline: as §1
[7] = Half life from dog blood after intravenous administration at a dose of 0.3 mg/kg Expt-2; format: ADME, organism-based, Canis lupus familiaris; set-up: dose 0.3 mg/kg, route intravenous; outline: as §1
[8] = Half life from dog blood after oral administration at a dose of 3 mg/kg Expt-1; format: ADME, organism-based, Canis lupus familiaris; set-up: dose 3 mg/kg, route oral; outline: as §1
[9] = Half life from dog blood after oral administration at a dose of 3 mg/kg Expt-2; format: ADME, organism-based, Canis lupus familiaris; set-up: dose 3 mg/kg, route oral; outline: as §1

T1 sequence (P05106 27-788 limits assumed): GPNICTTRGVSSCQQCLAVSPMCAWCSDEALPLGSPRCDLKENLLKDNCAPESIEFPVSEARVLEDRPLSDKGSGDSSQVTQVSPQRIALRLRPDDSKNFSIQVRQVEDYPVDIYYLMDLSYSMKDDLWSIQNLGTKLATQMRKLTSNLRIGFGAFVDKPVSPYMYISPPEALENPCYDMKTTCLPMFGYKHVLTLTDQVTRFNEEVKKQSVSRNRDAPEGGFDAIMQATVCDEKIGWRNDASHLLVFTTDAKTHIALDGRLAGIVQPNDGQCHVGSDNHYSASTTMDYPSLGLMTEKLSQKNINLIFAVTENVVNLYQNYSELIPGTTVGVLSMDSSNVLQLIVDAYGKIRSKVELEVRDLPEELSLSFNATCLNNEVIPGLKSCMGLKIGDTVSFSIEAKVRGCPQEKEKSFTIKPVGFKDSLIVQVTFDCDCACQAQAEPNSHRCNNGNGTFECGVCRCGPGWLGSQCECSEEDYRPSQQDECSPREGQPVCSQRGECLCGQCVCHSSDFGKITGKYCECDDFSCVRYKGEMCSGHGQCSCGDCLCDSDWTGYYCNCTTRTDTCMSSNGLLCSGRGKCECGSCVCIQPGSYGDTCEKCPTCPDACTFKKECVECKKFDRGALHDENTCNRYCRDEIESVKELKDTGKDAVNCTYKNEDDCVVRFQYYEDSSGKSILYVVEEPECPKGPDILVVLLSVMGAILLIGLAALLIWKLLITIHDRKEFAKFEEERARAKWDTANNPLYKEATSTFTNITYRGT
T1 sequence (P08514 32-887 limits assumed): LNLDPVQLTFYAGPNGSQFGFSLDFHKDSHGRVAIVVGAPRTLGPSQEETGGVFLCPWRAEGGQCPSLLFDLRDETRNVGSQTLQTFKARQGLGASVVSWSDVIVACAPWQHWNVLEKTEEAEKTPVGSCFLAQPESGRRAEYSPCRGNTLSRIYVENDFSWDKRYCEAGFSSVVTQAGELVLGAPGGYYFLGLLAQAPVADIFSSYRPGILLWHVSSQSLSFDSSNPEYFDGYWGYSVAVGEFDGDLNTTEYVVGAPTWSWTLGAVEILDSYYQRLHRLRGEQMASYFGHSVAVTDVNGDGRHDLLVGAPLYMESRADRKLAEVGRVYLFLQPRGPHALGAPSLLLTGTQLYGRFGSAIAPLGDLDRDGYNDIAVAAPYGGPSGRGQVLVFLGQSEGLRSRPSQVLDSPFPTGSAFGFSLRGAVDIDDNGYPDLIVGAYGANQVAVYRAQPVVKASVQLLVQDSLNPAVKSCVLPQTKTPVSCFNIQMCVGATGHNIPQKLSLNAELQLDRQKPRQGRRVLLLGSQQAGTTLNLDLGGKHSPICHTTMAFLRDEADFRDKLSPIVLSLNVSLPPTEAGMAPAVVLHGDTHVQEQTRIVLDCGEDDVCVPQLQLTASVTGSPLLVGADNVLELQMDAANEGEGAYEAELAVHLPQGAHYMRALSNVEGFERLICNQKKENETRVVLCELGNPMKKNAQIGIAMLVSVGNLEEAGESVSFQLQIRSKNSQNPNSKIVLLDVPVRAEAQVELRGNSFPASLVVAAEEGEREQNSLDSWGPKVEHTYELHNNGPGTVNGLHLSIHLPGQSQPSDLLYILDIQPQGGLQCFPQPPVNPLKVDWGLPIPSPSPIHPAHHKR
T1 sequence (P08514 891-1039 limits assumed): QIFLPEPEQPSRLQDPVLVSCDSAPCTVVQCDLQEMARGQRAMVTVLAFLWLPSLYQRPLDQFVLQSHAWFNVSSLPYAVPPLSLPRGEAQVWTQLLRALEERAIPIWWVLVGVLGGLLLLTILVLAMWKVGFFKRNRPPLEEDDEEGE

Structure (SMILES): N=C(N)NCCC[C@@H]1NC(=O)N(CC(=O)N[C@@H](CC(=O)O)C(=O)N[C@H](C(=O)O)c2ccccc2)C1=O
IC50 (Homo sapiens [1]): 900 nM

Structure (SMILES): N=C(N)NCCC[C@@H]1NC(=O)N(CC(=O)N[C@@H](CC(=O)O)C(=O)N[C@@H](CO)C(=O)O)C1=O
IC50 (Homo sapiens [1]): 10000 nM

Structure (SMILES): CC1(c2ccc(C(=N)N)cc2)NC(=O)N(CC(=O)NC(CC(=O)O)c2ccc3c(c2)OCO3)C1=O (stereo unspecified)
IC50 (Homo sapiens [1]): 80 nM

Structure (SMILES): CC1(c2ccc(C(=N)N)cc2)NC(=O)N(CC(=O)NC(CC(=O)O)c2cccnc2)C1=O (stereo unspecified)
IC50 (Homo sapiens [1]): 100 nM

Structure (SMILES): CC1(c2ccc(C(=N)N)cc2)NC(=O)N(CC(=O)NC(CC(=O)O)c2cccc3ccccc23)C1=O (stereo unspecified)
IC50 (Homo sapiens [1]): 300 nM

Other lines, results leading:

bioavailability [2]: 5%
IC50 (Homo sapiens [1]): 200 nM
Structure (SMILES): CC1(c2ccc(C(=N)N)cc2)NC(=O)N(CC(=O)NC(CC(=O)O)c2ccccc2)C1=O (stereo unspecified)

IC50 (Homo sapiens [1]): 6000 nM
Structure (SMILES): C[C@]1(c2ccc(C(=N)N)cc2)NC(=O)N(CC(=O)N[C@@H](CC(=O)O)c2ccccc2)C1=O

IC50 (Homo sapiens [1]): 5000 nM
Structure (SMILES): C[C@]1(c2ccc(C(=N)N)cc2)NC(=O)N(CC(=O)N[C@H](CC(=O)O)c2ccccc2)C1=O

bioavailability [2]: 10%
Ki [3]: 9 nM
Ki [4]: 0.17 nM
IC50 (Canis familiaris): 100 nM
IC50 (Homo sapiens [1]): 20 nM
IC50 (Homo sapiens [5]): 100 nM
Structure (SMILES): C[C@@]1(c2ccc(C(=N)N)cc2)NC(=O)N(CC(=O)N[C@@H](CC(=O)O)c2ccccc2)C1=O

IC50 (Homo sapiens [1]): 50000 nM
Structure (SMILES): C[C@@]1(c2ccc(C(=N)N)cc2)NC(=O)N(CC(=O)N[C@H](CC(=O)O)c2ccccc2)C1=O

bioavailability [2]: 42%
half-life [6]: 1.4 h
half-life [7]: 0.8 h
half-life [8]: 7.9 h
half-life [9]: 9.9 h
Structure (SMILES): CCOC(=O)C[C@H](NC(=O)CN1C(=O)N[C@@](C)(c2ccc(C(=N)N)cc2)C1=O)c1ccccc1 [CARAFIBAN]
